Measurements published in paper PMC11382307 (Asian Journal of Pharmaceutical Sciences, 2024).

Tested on: bEnd.3 cells
Assay: In vitro cellular uptake in bEnd.3 cells
Format: in vitro ADME
Conditions: for cellular uptake observed by confocal imaging: 10 µM FITC-labelled peptide or free FITC, confocal microscopy
How it was run: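 bEnd.3 cells were seeded at 5 × 10^4/cm2 for 24 h, untreated or pretreated with poly-lysine (4 kDa, 20 µM, 1 h). They were exposed to 10 µM FITC-peptide or free FITC for 10 min, 30 min or 2 h, washed with cold PBS and fixed in 4 % PFA. Staining was DiD (10 µM, 30 min) or Hoechst, followed by confocal imaging. Flow cytometry was run on trypsinised cells (Ex 488/Em 525 nm). Mean ± SD, n = 3.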

[1] = 10 µM FITC-labelled peptide, 2 h, flow cytometry, n = 3

Compound	cellular uptake observed by confocal imaging (2 h)	adsorption to cell membrane (10 µM FITC-labelled peptide, 10 min, confocal)	cellular uptake relative to HNSS [1] [%]	fluorescence intensity of cellular uptake relative to HNG [1] [fold]
O=C1OC2(c3ccc(O)cc3Oc3cc(O)ccc32)c2ccc(N=C=S)cc21 [free FITC, reference compound]	weak cellular uptake			
MAPRGFSCLLLLTGEIDLPVKRRAGGR(d)-Dmt-KF-NH2 [HNRS]	weak cellular uptake	adsorbed on the plasma membrane	13.9	1.5
